Measurements from different studies.
Each line is one published result; the experiments were not run side by side.
Organism: Hepatitis C virus
Effect on: viral replication
Action: inhibitor
Setting: replicon

SMILES	technique	cell line	strain	time	EC50 [nM]
C=C1CC[C@H](O)C/C1=C/C=C1\CCC[C@]2(C)[C@@H]([C@H](C)/C=C/[C@H](C)C(C)C)CC[C@@H]12	luciferase	BM4-5	GETYPE1B	5 days	14200
O=C1O[C@H]2[C@@H]3OC(=O)c4cc(O)c(O)c(O)c4-c4c(O)c(O)c5oc(=O)c6c(c(O)c(O)c7oc(=O)c4c5c76)-c4c(cc(O)c(O)c4O)C(=O)OC[C@H]3OC(O)[C@@H]2OC(=O)c2cc(O)c(O)c(O)c2-c2c1cc(O)c(O)c2O (mixture of isomers)		Huh-7	GETYPE2A	48 h	~100000
CN1CCN([C@@H](c2ccccc2)c2ccc(Cl)cc2)CC1		Huh-7.5.1	GETYPE2A	48 h	24
COC(=O)N[C@H](C(=O)N1CCC[C@H]1c1ncc(-c2ccc(-c3ccc(-c4cnc([C@@H]5CCCN5C(=O)[C@@H](NC(=O)OC)C(C)C)[nH]4)cc3)cc2)[nH]1)C(C)C			GETYPE1B		0.009
CCN1CCN(C2c3ccccc3-c3ccc(Br)cc32)CC1 (centres unmarked)		Huh-7.5.1	GETYPE2A	48 h	> 1000
O=C1N[C@H]2[C@H](CS[C@H]2CCCCC(=O)N2CCC[C@@H]2C(=O)Nc2ccc(/C=C/c3ccc(NC(=O)[C@H]4CCCN4C(=O)Cc4ccccc4)cc3)cc2)N1			GETYPE1B		> 10000
C=C1/C(=C\C=C2/CCC[C@]3(C)[C@@H]([C@H](C)CCCC(C)(C)O)CC[C@@H]23)C[C@@H](O)C[C@@H]1O	luciferase	BM4-5	GETYPE1B	5 days	1100
COc1nc(N)nc2c1ncn2[C@@H]1O[C@H](COP(=O)(N[C@@H](C)C(=O)OCC(C)(C)C)Oc2cccc3ccccc23)[C@@H](O)[C@@]1(C)O (some centres unmarked)			GETYPE2A	96 h	7.3
